Test results: ChEMBL document CHEMBL2150994, “Design, synthesis, and pharmacological evaluation of glutamate carboxypeptidase II (GCPII) inhibitors based on thioalkylbenzoic acid scaffolds” (J Med Chem, 2012)
Active and inactive are the calls of the source. No cut-off for these calls is given here.

Tests used:
[1] = AUC (0 to infinity) in fasted rat at 10 mg/kg, po; type: ADME, organism-based; design: time infinity, dose 10 mg/kg, route oral; details: plasma
Procedure, shortened: (§1)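 Fasted rats dosed at 10 mg/kg intravenously (n = 4) or orally (n = 9). Plasma was sampled and the pharmacokinetic parameters Cmax, Tmax, AUCinf, CL/F, terminal t1/2 and oral bioavailability F were derived. Values are given as mean ± deviation for each route.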

[2] = target: Glutamate carboxypeptidase 2 (Homo sapiens, UniProt Q04609); test: Inhibition of human recombinant GCP2 using N-acetyl-L-aspartyl-[3H]-L-glutamate as substrate by microplate assay
Sequence of Glutamate carboxypeptidase 2 (Q04609 whole entry): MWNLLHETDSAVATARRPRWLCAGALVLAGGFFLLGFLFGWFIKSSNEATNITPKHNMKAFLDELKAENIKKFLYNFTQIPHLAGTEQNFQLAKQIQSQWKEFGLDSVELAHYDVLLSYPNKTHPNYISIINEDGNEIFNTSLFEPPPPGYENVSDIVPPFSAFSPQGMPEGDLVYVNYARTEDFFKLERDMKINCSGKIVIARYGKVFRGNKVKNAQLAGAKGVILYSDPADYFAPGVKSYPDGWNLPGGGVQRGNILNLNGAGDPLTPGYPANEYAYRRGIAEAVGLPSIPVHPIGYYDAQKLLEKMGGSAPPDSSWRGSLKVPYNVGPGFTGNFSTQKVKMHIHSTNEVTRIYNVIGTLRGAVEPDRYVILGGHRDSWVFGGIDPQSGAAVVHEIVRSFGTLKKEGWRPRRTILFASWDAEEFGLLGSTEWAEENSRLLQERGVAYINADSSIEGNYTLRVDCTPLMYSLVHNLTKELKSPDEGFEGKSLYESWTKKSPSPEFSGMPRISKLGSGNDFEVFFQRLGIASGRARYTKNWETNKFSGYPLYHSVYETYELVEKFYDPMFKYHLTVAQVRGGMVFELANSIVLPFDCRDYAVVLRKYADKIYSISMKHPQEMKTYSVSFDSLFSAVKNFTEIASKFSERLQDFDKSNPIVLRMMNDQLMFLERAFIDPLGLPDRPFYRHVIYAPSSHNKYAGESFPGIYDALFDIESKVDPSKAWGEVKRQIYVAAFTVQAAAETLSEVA
Procedure, shortened: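 Radiometric enzyme assay using purified human recombinant GCPII with N-acetyl-L-aspartyl-[3H]-L-glutamate as substrate. IC50 was determined.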

[3] = Inhibition of strychnine-sensitive glycine receptor at 10 uM
Procedure, shortened: (§2)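 Outsourced receptor binding and enzyme panel, covering NMDA receptor (agonist, glycine, phencyclidine and polyamine sites), AMPA, kainate, strychnine-sensitive glycine receptor and kidney-type glutaminase. Percent inhibition was measured at 10 μM, with glutaminase tested up to 100 μM.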

Salmonella typhimurium [4] = test: Mutagenic activity in Salmonella typhimurium TA100 by Ames test in presence of S9 fraction; type: toxicity, organism-based; details: salmonella enterica subsp. enterica serovar typhimurium
Salmonella typhimurium [5] = test: Mutagenic activity in Salmonella typhimurium TA100 by Ames test in absence of S9 fraction; type: toxicity, organism-based; details: salmonella enterica subsp. enterica serovar typhimurium
[6] = Terminal half life in fasted rat at 10 mg/kg, po; type: ADME, organism-based; design: dose 10 mg/kg, route oral; details: in vivo, read-out: beta t1/2 (converted); procedure, shortened: as §1
[7] = Oral bioavailability in fasted rat at 10 mg/kg; type: ADME, organism-based; details: in vivo; procedure, shortened: as §1
[8] = Inhibition of NMDA receptor phencyclidine binding site at 10 uM; procedure, shortened: as §2
[9] = Cmax in fasted rat at 10 mg/kg, po; type: ADME, organism-based; design: dose 10 mg/kg, route oral; details: in vivo; procedure, shortened: as §1
[10] = target: Voltage-gated inwardly rectifying potassium channel KCNH2 (Homo sapiens, UniProt Q12809); test: Inhibition of human ERG upto 100 uM
Sequence of Voltage-gated inwardly rectifying potassium channel KCNH2 (Q12809 whole entry): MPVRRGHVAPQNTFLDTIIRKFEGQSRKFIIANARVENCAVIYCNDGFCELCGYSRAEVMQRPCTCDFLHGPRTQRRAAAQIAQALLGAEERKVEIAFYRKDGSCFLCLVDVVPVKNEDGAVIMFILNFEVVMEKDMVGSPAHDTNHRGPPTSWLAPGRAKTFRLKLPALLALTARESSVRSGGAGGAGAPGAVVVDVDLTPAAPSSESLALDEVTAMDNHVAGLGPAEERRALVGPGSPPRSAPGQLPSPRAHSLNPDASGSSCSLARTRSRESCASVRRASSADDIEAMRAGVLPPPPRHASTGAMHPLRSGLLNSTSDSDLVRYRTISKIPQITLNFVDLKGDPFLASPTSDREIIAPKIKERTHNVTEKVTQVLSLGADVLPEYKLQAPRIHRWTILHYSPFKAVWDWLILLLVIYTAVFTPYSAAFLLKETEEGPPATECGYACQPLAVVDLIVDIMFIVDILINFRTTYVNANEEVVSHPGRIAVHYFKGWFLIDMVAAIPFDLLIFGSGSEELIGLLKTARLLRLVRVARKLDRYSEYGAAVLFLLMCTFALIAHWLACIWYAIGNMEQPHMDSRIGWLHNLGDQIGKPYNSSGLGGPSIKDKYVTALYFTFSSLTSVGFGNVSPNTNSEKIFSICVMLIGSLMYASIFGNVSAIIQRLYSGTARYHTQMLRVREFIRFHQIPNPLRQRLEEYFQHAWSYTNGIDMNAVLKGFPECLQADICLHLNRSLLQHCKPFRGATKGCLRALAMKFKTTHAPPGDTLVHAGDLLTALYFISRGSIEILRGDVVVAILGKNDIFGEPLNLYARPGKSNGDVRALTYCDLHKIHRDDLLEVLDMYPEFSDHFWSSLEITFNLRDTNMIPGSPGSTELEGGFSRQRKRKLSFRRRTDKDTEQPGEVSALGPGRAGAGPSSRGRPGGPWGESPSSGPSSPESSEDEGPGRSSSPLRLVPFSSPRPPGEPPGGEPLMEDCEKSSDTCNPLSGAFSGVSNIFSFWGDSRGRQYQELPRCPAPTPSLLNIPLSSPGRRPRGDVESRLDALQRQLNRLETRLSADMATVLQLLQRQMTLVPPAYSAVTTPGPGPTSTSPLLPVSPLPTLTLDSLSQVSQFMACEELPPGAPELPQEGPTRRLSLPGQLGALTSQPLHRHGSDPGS
Procedure, shortened: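 hERG channel assay run by an external contractor, with compound tested at concentrations up to 100 μM.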

[11] = Inhibition of AMPA receptor at 10 uM; procedure, shortened: as §2
Salmonella typhimurium [12] = test: Mutagenic activity in Salmonella typhimurium TA98 by Ames test in presence of S9 fraction; type: toxicity, organism-based; details: salmonella enterica subsp. enterica serovar typhimurium
[13] = Inhibition of NMDA receptor at 10 uM; procedure, shortened: as §2
[14] = Metabolic stability in monkey liver microsomes after 2 hrs; type: ADME, Macaca mulatta, Microsome; details: rhesus monkey
Procedure, shortened: (§3)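 Compound was incubated with liver microsomes from mouse, rat, dog, monkey and human for 2 h. Metabolism was assessed by detection of compound turnover.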

Salmonella typhimurium [15] = test: Mutagenic activity in Salmonella typhimurium TA1535 by Ames test in absence of S9 fraction; type: toxicity, organism-based; details: salmonella enterica subsp. enterica serovar typhimurium
[16] = target: T1, Glutaminase kidney isoform, mitochondrial (Homo sapiens) (UniProt O94925); test: Inhibition of glutaminase kidney isoform at 100 uM
T1 sequence (whole entry): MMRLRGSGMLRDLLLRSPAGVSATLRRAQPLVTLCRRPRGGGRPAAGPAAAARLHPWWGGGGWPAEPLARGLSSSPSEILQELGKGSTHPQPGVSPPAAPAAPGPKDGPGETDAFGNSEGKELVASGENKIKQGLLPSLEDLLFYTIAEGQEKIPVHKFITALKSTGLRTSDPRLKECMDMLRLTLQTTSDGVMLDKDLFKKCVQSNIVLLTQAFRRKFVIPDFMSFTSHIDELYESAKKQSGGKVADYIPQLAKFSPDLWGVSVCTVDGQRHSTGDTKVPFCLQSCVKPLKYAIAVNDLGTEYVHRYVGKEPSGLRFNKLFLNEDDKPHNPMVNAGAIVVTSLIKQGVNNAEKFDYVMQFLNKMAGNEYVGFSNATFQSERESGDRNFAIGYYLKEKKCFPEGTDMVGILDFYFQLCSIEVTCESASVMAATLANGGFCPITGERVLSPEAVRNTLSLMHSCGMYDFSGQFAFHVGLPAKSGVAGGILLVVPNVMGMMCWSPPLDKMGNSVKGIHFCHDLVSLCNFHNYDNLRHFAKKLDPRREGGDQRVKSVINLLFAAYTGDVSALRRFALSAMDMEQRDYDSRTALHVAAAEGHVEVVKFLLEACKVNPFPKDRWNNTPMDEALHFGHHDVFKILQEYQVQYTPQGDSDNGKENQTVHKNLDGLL

[17] = Apparent oral clearance in fasted rat at 10 mg/kg; type: ADME, organism-based; design: dose 10 mg/kg, route oral; details: in vivo; procedure, shortened: as §1
Salmonella typhimurium [18] = test: Mutagenic activity in Salmonella typhimurium TA98 by Ames test in absence of S9 fraction; type: toxicity, organism-based; details: salmonella enterica subsp. enterica serovar typhimurium
Salmonella typhimurium [19] = test: Mutagenic activity in Salmonella typhimurium TA1537 by Ames test in absence of S9 fraction; type: toxicity, organism-based; details: salmonella enterica subsp. enterica serovar typhimurium
[20] = Terminal half life in fasted rat at 10 mg/kg, iv; type: ADME, organism-based; design: dose 10 mg/kg, route intravenous; details: in vivo, read-out: beta t1/2 (converted); procedure, shortened: as §1
Liver microsomes [21] = test: Metabolic stability in human liver microsomes after 2 hrs; type: ADME, Microsome; procedure, shortened: as §3
[22] = Inhibition of NMDA receptor polyamine binding site at 10 uM; procedure, shortened: as §2
Salmonella typhimurium [23] = test: Mutagenic activity in Salmonella typhimurium TA1537 by Ames test in presence of S9 fraction; type: toxicity, organism-based; details: salmonella enterica subsp. enterica serovar typhimurium
[24] = Inhibition of kainate receptor at 10 uM; procedure, shortened: as §2
[25] = Tmax in fasted rat at 10 mg/kg, po; type: ADME, organism-based; design: dose 10 mg/kg, route oral; details: in vivo; procedure, shortened: as §1
Salmonella typhimurium [26] = test: Mutagenic activity in Salmonella typhimurium TA1535 by Ames test in presence of S9 fraction; type: toxicity, organism-based; details: salmonella enterica subsp. enterica serovar typhimurium
[27] = Apparent oral clearance in fasted rat at 10 mg/kg, iv; type: ADME, organism-based; design: dose 10 mg/kg, route oral; details: in vivo; procedure, shortened: as §1
Liver [28] = test: Metabolic stability in dog liver microsomes after 2 hrs; type: ADME, Canis lupus familiaris, Microsome; procedure, shortened: as §3
Liver microsomes [29] = test: Metabolic stability in rat liver microsomes after 2 hrs; type: ADME, Microsome; procedure, shortened: as §3
Rattus norvegicus = test: Antinociceptive activity in rat chronic constriction injury neuropathic pain model assessed as reduction of thermal hyperalgesia at 0.1 mg/kg/day measured on day 8 and 12 relative to vehicle-treated control; type: functional, organism-based
Procedure, shortened: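 Rat chronic constriction injury model of neuropathic pain, after Bennett. Dosing was oral at 0.1 mg kg-1 day-1 against vehicle-treated controls. Read-out was thermal hyperalgesia on days 8 and 12, with significance at p < 0.05.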

Liver [30] = test: Metabolic stability in mouse liver microsomes after 2 hrs; type: ADME, Microsome; procedure, shortened: as §3
[31] = AUC (0 to infinity) in fasted rat at 10 mg/kg, iv; type: ADME, organism-based; design: time infinity, dose 10 mg/kg, route intravenous; details: plasma; procedure, shortened: as §1
[32] = Inhibition of NMDA receptor glycine binding site at 10 uM; procedure, shortened: as §2

## O=C(O)CCC(CCCS)C(=O)O (centres undefined)
[1]
  AUC(0-inf): 1820 ng·h/mL

## O=C(O)c1ccc(-c2cccc(CCS)c2C(=O)O)cc1
[2]
  IC50: 7 nM

## O=C(O)c1cccc(COc2cccc(CCS)c2C(=O)O)c1
[2]
  IC50: 69 nM

## O=C(O)c1ccc(COc2cccc(CCS)c2C(=O)O)cc1
[2]
  IC50: 200 nM

## O=C(O)c1c(CCS)cccc1-c1ccccc1
[2]
  IC50: 1400 nM

## O=C(O)c1cccc(-c2cccc(CCS)c2C(=O)O)c1
[3]
  inhibition: inactive
Salmonella typhimurium [4]
  Activity: Non-toxic
Salmonella typhimurium [5]
  Activity: Non-toxic
[6]
  half-life: 3.2 h
[7]
  bioavailability: 37%
[8]
  inhibition: inactive
[9]
  Cmax: 7100 ng/mL
[10]
  inhibition (INH): Not Active
[11]
  inhibition: inactive
Salmonella typhimurium [12]
  Activity: Non-toxic
[13]
  inhibition: < 5%
[14]
  Stability: Stable
Salmonella typhimurium [15]
  Activity: Non-toxic
[16]
  inhibition: inactive
[17]
  CL/F: 5.3 mL/min/kg
[1]
  AUC(0-inf): 33800 ng·h/mL
Salmonella typhimurium [18]
  Activity: Non-toxic
Salmonella typhimurium [19]
  Activity: Non-toxic
[20]
  half-life: 3.6 h
Liver microsomes [21]
  Stability: Stable
[22]
  inhibition: inactive
Salmonella typhimurium [23]
  Activity: Non-toxic
[24]
  inhibition: inactive
[25]
  Tmax: 1.1 h
Salmonella typhimurium [26]
  Activity: Non-toxic
[27]
  CL/F: 4.45 mL/min/kg
Liver [28]
  Stability: Stable
Liver microsomes [29]
  Stability: Stable
Rattus norvegicus
  Activity: Active
Liver [30]
  Stability: Stable
[31]
  AUC(0-inf): 90600 ng·h/mL
[32]
  inhibition: 12%

## O=C(O)c1cccc(COc2ccc(CS)cc2C(=O)O)c1
[2]
  IC50: 2 nM

## O=C(O)c1ccc(-c2ccc(CS)cc2C(=O)O)cc1
[2]
  IC50: 52 nM

## O=C(O)c1cccc(-c2ccc(CS)cc2C(=O)O)c1
[2]
  IC50: 38 nM

## O=C(O)c1c(CCS)cccc1OCc1ccccc1
[2]
  IC50: 200 nM

## O=C(O)c1cc(CS)ccc1-c1ccccc1
[2]
  IC50: 5700 nM

## O=C(O)c1ccccc1CCS
[2]
  IC50: 930 nM

## O=C(O)c1ccccc1COc1ccc(CS)cc1C(=O)O
[2]
  IC50: 41 nM

## O=C(O)c1ccccc1COc1cccc(CCS)c1C(=O)O
[2]
  IC50: 140 nM

## O=C(O)c1ccc(COc2ccc(CS)cc2C(=O)O)cc1
[2]
  IC50: 16 nM

## O=C(O)c1cccc(CS)c1
[2]
  IC50: 1300 nM

## O=C(O)c1ccccc1-c1cccc(CCS)c1C(=O)O
[2]
  IC50: 230 nM

## O=C(O)c1ccccc1-c1ccc(CS)cc1C(=O)O
[2]
  IC50: 340 nM
